Measured values: paper PMC2193645 (The Journal of Experimental Medicine, 1999)

Key:
[1] = test system: QC85.5 hybridoma; assay: T cell hybridoma assay; type: cell-based, mouse; conditions: IL-2 production; in words
Outline: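 Increasing numbers of splenocytes from transgenic mice were cultured 24 h with QC85.5 hybridoma cells. QC85.5 was raised by immunizing CE/J mice with a position-72 altered Hb peptide, subcloned twice, and recognizes several position-72 variants. IL-2 in supernatant was measured by CTLL-2 proliferation and plotted as CTLL-2 cpm against splenocytes per well. Each point is the mean of triplicate wells.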

[2] = test system: 3.L2tg thymocytes; assay: Three-color FACS of thymocytes from APLtg × 3.L2tg mice; type: in vivo, mouse; conditions: for Interpretation: effect on thymic selection of 3.L2tg T cells: ligand expressed in thymus as mHEL epitope tag, in words
[3] = test system: splenocytes from APLtg × 3.L2tg mice; assay: Primary T cell proliferation of naive splenocytes to Hb; type: cell-based, mouse; conditions: in words
Outline: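 Naive splenocytes from APLtg × 3.L2tg mice or 3.L2tg controls were plated at 5 × 10^5/well with increasing Hb(64–76) peptide concentrations for 48 h. They were then pulsed with 0.4 μCi [3H]TdR for 18 h, harvested and counted. Read-out was mean cpm of triplicate wells per peptide dose, and curves were averaged across several experiments.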

[4] = test system: mature 3.L2 T cells; conditions: B cell apoptosis assay; cited from earlier work
[5] = test system: 3.L2 TCR; conditions: cited from earlier work; for Half-life: longevity of the 3.L2 TCR–APL complex; for Half-life / Kd: BIAcore; for Kd: read-out: K D k off/k on, kinetic
[6] = test system: mature 3.L2 T cells; conditions: cited from earlier work; for Effect on mature T cells: ligand class in words
[7] = test system: 3.L2.12 hybridoma; conditions: cited from earlier work

Substance | Stimulation of QC85.5 hybridoma by peptide [1] | Interpretation: effect on thymic selection of 3.L2tg T cells [2] | Response of naive 3.L2tg splenocytes to Hb(64–76) on the selecting background [3] | Relative activity [4] | Half-life [5] | Kd [5] | Effect on mature T cells [6] | Increase in percentage of CD4-SP cells with high levels of the 3.L2 TCR over 3.L2tg control ([2]; P < 0.01) | Binding to the 3.L2 TCR in BIAcore experiments ([5]; in words) | Reduction of 3.L2.12 stimulation by peptide [7] | Fold less active than N72(wt) [6]
GKKVITAFNEGLK [N72(wt), Hb(64–76)] | produce IL-2 | complete negative selection | tolerant to Hb(64–76) | 100 | 10.8 s | 12 µM | the strongest agonist | – | – | – | –
GKKVITAFQEGLK [Ligand Q72, Hb(64–76) N72Q] | stimulated most strongly | enhance the positive selection | – | none | – | – | no effect on mature 3.L2 T cells | 12% | no binding can be detected | – | –
Hb(64–76) N72A [Ligand A72] | produce IL-2 | modest negative selection | – | 0.0007 | <2 s | – | a weaker antagonist | – | – | – | –
Hb(64–76) N72E [Ligand E72] | – | no effect on 3.L2tg T cell development | – | none | – | – | no effect on mature T cells | – | – | – | –
Hb(64–76) N72I [Ligand I72] | – | complete negative selection | tolerant to Hb(64–76) | 0.006 | 2.3 to 3.4 s | 10 to 20 µM | an antagonist | – | – | – | –
Hb(64–76) N72T [Ligand T72] | produce IL-2 | identical effect | tolerant to Hb(64–76) | 2 | 5.1 s | 9.9 µM | a weaker agonist | – | – | 50 fold | 50 fold
